Experiments:
[1] = target: T1, Human immunodeficiency virus type 1 integrase (Human immunodeficiency virus 1, UniProt Q7ZJM1); experiment: Inhibition of HIV1 integrase by LTR cleavage assay
[2] = system: Human immunodeficiency virus 1; experiment: Antiviral activity against HIV1 HxB2 harboring integrase A124/T125 mutant by cell based luciferase reporter gene assay; format: functional, organism-based; details: Human immunodeficiency virus 1, HxB2
In short: (§1)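 Cell-based luciferase reporter gene assay of HIV-1 replication. Virus was HxB2 (IN A124/T125), wild-type NL4.3 (T124/T125), or recombinant NL4.3 carrying IN variants A124/T125, A124/A125, N124/T125, N124/A125 or T124/A125 (T125A). EC50 is the mean of at least two experiments. Where three or more experiments were run, relative SD was 12–43%.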

[3] = system: Human immunodeficiency virus 1; experiment: Antiviral activity against HIV1 NL4.3 harboring integrase T124/A125 mutant by cell based luciferase reporter gene assay; format: functional, organism-based; details: Human immunodeficiency virus 1, NL4.3; in short: as §1
[4] = system: Human immunodeficiency virus 1; experiment: Antiviral activity against HIV1 NL4.3 harboring integrase T125A mutant by cell based luciferase reporter gene assay in presence of 50% human serum; format: functional; parameters: reference not given here
In short: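 Luciferase reporter gene assay with recombinant NL4.3 carrying the IN T125A substitution. […] Each value is the mean of at least two experiments.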

[5] = target: T1, Human immunodeficiency virus type 1 integrase; experiment: Binding affinity to HIV1 integrase by displacement assay; details: read-out: Kd(app)
In short: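 The displacement assay against HIV-1 integrase gives the value as an apparent dissociation constant (Kd-app).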

[6] = system: Human immunodeficiency virus 1; experiment: Ratio of EC50 for HIV1 NL4.3 harboring integrase T124/A125 mutant to EC50 for HIV1 HxB2 harboring integrase A124/T125 mutant
[7] = Half life in human liver microsomes; format: ADME
[8] = system: Human immunodeficiency virus 1; experiment: Antiviral activity against HIV1 NL4.3 harboring integrase N124/T125 mutant by cell based luciferase reporter gene assay; format: functional, organism-based; details: Human immunodeficiency virus 1, NL4.3; in short: as §1
[9] = Apparent permeability across human Caco2 cells; format: ADME, cell-based; details: Caco-2
Cytochrome P450 2D6 = Cytochrome P450 2D6 (Homo sapiens, UniProt P10635); experiment: Inhibition of CYP2D6 (unknown origin); format: ADME
Chain of Cytochrome P450 2D6 (P10635 whole entry): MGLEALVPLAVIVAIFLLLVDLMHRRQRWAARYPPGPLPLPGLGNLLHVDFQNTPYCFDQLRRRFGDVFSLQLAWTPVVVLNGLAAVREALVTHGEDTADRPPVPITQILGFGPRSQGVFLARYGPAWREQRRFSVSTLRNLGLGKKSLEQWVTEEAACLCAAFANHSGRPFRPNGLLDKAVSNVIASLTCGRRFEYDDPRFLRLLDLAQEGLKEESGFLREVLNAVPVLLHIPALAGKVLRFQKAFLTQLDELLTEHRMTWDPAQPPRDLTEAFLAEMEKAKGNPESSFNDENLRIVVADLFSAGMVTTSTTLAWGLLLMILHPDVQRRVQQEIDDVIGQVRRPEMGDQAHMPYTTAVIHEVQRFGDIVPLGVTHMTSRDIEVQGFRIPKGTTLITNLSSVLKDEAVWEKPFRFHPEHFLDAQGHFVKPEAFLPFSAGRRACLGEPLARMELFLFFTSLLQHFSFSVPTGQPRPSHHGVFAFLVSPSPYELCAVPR

Cytochrome P450 3A4 = Cytochrome P450 3A4 (Homo sapiens, UniProt P08684); experiment: Inhibition of CYP3A4 (unknown origin); format: ADME
Chain of Cytochrome P450 3A4 (P08684 whole entry): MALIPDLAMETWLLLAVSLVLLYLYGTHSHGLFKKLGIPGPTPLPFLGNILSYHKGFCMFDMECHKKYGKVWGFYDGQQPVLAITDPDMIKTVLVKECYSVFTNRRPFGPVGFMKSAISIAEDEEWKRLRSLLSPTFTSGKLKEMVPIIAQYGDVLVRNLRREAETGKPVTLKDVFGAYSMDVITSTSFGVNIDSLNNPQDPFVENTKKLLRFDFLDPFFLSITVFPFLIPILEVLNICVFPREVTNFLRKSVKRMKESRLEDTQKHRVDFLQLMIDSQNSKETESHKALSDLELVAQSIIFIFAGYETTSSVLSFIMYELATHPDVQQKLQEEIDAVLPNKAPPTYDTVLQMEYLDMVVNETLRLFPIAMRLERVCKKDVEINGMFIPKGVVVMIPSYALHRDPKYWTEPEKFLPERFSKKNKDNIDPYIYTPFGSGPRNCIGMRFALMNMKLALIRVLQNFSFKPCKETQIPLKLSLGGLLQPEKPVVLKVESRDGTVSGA

[10] = Half life in rat at 0.2 mg/kg, iv and 0.4 mg/kg, po; format: ADME, organism-based; details: in vivo
[11] = system: Human immunodeficiency virus 1; experiment: Antiviral activity against HIV1 NL4.3 harboring integrase A124/T125 mutant by cell based luciferase reporter gene assay; format: functional, organism-based; details: Human immunodeficiency virus 1, NL4.3; in short: as §1
[12] = system: Human immunodeficiency virus 1; experiment: Antiviral activity against HIV1 NL4.3 harboring integrase T124/T125 mutant by cell based luciferase reporter gene assay; format: functional, organism-based; details: Human immunodeficiency virus 1, NL4.3; in short: as §1
[13] = system: Human immunodeficiency virus 1; experiment: Antiviral activity against HIV1 NL4.3 harboring integrase A124/A125 mutant by cell based luciferase reporter gene assay; format: functional, organism-based; details: Human immunodeficiency virus 1, NL4.3; in short: as §1
[14] = Oral bioavailability in rat at 0.4 mg/kg; format: ADME, organism-based; details: in vivo
[15] = Solubility of the compound at pH 6.8; format: physicochemical; details: buffer
In short: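 Solubility was measured at pH 6.8 on the amorphous powder form of the compound.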

[16] = system: Human immunodeficiency virus 1; experiment: Antiviral activity against HIV1 NL4.3 harboring integrase N124/A125 mutant by cell based luciferase reporter gene assay; format: functional, organism-based; details: Human immunodeficiency virus 1, NL4.3; in short: as §1
[17] = Half life in rat liver microsomes; format: ADME

T1 sequence (Q7ZJM1 whole entry): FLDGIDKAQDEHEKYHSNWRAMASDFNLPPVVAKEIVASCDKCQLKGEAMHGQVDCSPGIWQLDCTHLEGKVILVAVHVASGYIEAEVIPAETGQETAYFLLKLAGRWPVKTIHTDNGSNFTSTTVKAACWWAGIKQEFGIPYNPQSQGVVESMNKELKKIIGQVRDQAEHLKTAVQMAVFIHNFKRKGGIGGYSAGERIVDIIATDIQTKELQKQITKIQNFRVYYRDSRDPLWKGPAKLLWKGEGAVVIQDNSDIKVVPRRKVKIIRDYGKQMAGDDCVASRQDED

CCCC(C(=O)O)c1c(C)nc2ccc(Br)cc2c1-c1ccc(Cl)cc1 (configuration not stated)
IC50 [1]: 77 nM
EC50 [2]: 920 nM

Cc1ccc2c(-c3ccc4c(c3Cl)CCCO4)c([C@H](OC(C)(C)C)C(=O)O)c(C)nc2c1
EC50 [2]: 2 nM
EC50 [3]: 22 nM
fold change (FC) [4]: 83

Cc1nc2ccc(Br)cc2c(-c2ccc(Cl)cc2)c1[C@H](OC(C)(C)C)C(=O)O
Kd [5]: 150 nM
Ratio EC50 [6]: 8
EC50 [2]: 78 nM
EC50 [3]: 610 nM

Cc1nc2ccc(F)cc2c(-c2ccc(Cl)cc2)c1[C@H](OC(C)(C)C)C(=O)O
Kd [5]: 61 nM
EC50 [2]: 28 nM
EC50 [3]: 70 nM

Cc1nc2cc(Cl)ccc2c(-c2ccc(Cl)cc2)c1[C@H](OC(C)(C)C)C(=O)O
Kd [5]: 140 nM
EC50 [2]: 31 nM
EC50 [3]: 120 nM

Cc1nc2ccc(Cl)cc2c(-c2ccccc2)c1CC(=O)O
EC50 [2]: > 40000 nM

Cc1nc2ccc(Br)cc2c(-c2ccc(Cl)cc2)c1CC(=O)O
IC50 [1]: 270 nM
EC50 [2]: 16000 nM

Cc1ccc2c(-c3ccc4c(c3)CCCO4)c([C@H](OC(C)(C)C)C(=O)O)c(C)nc2c1
half-life [7]: 1.1 h
EC50 [2]: 7 nM
EC50 [3]: 22 nM
fold change (FC) [4]: 66

CO[C@H](C(=O)O)c1c(C)nc2ccc(Br)cc2c1-c1ccc(Cl)cc1
Kd [5]: 4700 nM
IC50 [1]: 28 nM
EC50 [2]: 450 nM

Cc1ccc2c(-c3ccc4c5c(ccnc35)CCO4)c([C@H](OC(C)(C)C)C(=O)O)c(C)nc2c1
half-life [7]: 3.5 h
EC50 [2]: 6 nM
EC50 [3]: 21 nM
fold change (FC) [4]: 4.7

Cc1ccc2nc(C)c([C@H](OC(C)(C)C)C(=O)O)c(-c3ccc(Cl)cc3)c2c1
Kd [5]: 48 nM
EC50 [2]: 27 nM
EC50 [3]: 160 nM

Cc1nc2ccc(Br)cc2c(-c2ccc(Cl)cc2)c1[C@H](OC(C)C)C(=O)O
Kd [5]: 280 nM
EC50 [2]: 130 nM

Cc1ccc2c(-c3ccc(Cl)cc3)c([C@H](OC(C)(C)C)C(=O)O)c(C)nc2c1
Kd [5]: 40 nM
half-life [7]: 0.417 h
EC50 [2]: 13 nM
EC50 [3]: 130 nM
fold change (FC) [4]: 25

Cc1ccc2c(-c3ccc4c(c3Cl)NCCO4)c([C@H](OC(C)(C)C)C(=O)O)c(C)nc2c1
half-life [7]: 1.08 h
EC50 [3]: 29 nM
fold change (FC) [4]: 15

CO[C@@H](C(=O)O)c1c(C)nc2ccc(Br)cc2c1-c1ccc(Cl)cc1
IC50 [1]: 3100 nM
EC50 [2]: 47000 nM

COC(C(=O)O)c1c(C)nc2ccc(Br)cc2c1-c1ccc(Cl)cc1 (configuration not stated)
IC50 [1]: 40 nM
EC50 [2]: 990 nM

Cc1nc2cc(F)ccc2c(-c2ccc(Cl)cc2)c1[C@H](OC(C)(C)C)C(=O)O
Kd [5]: 68 nM
EC50 [2]: 26 nM
EC50 [3]: 91 nM

Cc1nc2ccccc2c(-c2ccc3c4c(ccnc24)CCO3)c1[C@H](OC(C)(C)C)C(=O)O [BI-224436]
EC50 [8]: 11 nM
Papp [9]: 14 ×10⁻⁶ cm/s
IC50 (Cytochrome P450 2D6): > 30000 nM
IC50 (Cytochrome P450 3A4): 23000 nM
half-life [10]: 8.8 h
EC50 [11]: 11 nM
half-life [7]: 3.5 h
EC50 [2]: 11 nM
EC50 [12]: 11 nM
EC50 [13]: 11 nM
bioavailability [14]: 54%
solubility [15]: > 850 µg/mL
fold change (FC) [4]: 2.1
EC50 [16]: 11 nM
half-life [17]: > 5 h

Cc1nc2ccc(Br)cc2c(-c2ccccc2)c1CC(=O)O
EC50 [2]: > 33000 nM

Cc1nc2ccccc2c(-c2ccc(Cl)cc2)c1[C@H](OC(C)(C)C)C(=O)O
Kd [5]: 49 nM
EC50 [2]: 23 nM
EC50 [3]: 110 nM

Cc1ccc(-c2c(CC(=O)O)c(C)nc3ccc(Br)cc23)cc1
IC50 [1]: 350 nM
EC50 [2]: 20000 nM

Cc1nc2ccc(Br)cc2c(-c2ccc(Cl)cc2)c1C(C)C(=O)O (configuration not stated)
IC50 [1]: 310 nM
EC50 [2]: 13000 nM

Cc1ccc2c(-c3cccc4cccnc34)c([C@H](OC(C)(C)C)C(=O)O)c(C)nc2c1
half-life [7]: > 5 h
EC50 [2]: 34 nM
EC50 [3]: 300 nM
fold change (FC) [4]: 4

Cc1nc2ccccc2c(-c2ccc(Cl)cc2)c1CC(=O)O
EC50 [2]: > 43000 nM

— ChEMBL document CHEMBL3259658, “Discovery of BI 224436, a Noncatalytic Site Integrase Inhibitor (NCINI) of HIV-1” (ACS Med Chem Lett, 2014)
